According to ChEMBL document CHEMBL1153439, “Design, synthesis, antimicrobial activity and molecular modeling studies of novel benzofuroxan derivatives against Staphylococcus aureus” (2009):
In brackets after ≈: the same amount, converted by molar mass.

Assays:
Format in all cases: functional
Staphylococcus aureus [1] = test: Antibacterial activity against Staphylococcus aureus ATCC 25923 after 18 hrs by phase 1 broth microdilution method; details: ATCC 25923, 18 h
How it was run: (§1)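 Phase I: twofold serial dilutions in Tryptic Soy Broth, 96-well plates, concentrations […]. Stocks in DMSO/TSB 1:10 v/v, with final DMSO 5.0–0.01%. Inoculum was set to 0.5 McFarland, then diluted in saline and TSB. Plates ran 18 h at 35 °C. MIC is the lowest concentration without visible growth, in triplicate. Sterility was read at 24 and 48 h. Ampicillin, chloramphenicol and vancomycin were controls.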

Staphylococcus aureus [2] = test: Antibacterial activity against Staphylococcus aureus ATCC 25923 after 18 hrs by phase 2 broth microdilution method; details: ATCC 25923, 18 h
How it was run: (§2)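 Phase II narrowed the phase I MIC in Tryptic Soy Broth. Stock was made at twice the phase I MIC, then diluted 10% stepwise with TSB through column 11. Final DMSO was 2.5–1.0%. Positive growth control wells received TSB. Inoculum was prepared as in phase I and plates were incubated 18 h at 35 °C.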

Staphylococcus aureus [3] = test: Antibacterial activity against multidrug-resistant Staphylococcus aureus 3SP/R33 after 18 hrs by phase 1 broth microdilution method; how it was run: as §1
Staphylococcus aureus [4] = test: Antibacterial activity against multidrug-resistant Staphylococcus aureus 3SP/R33 after 18 hrs by phase 2 broth microdilution method; how it was run: as §2
Staphylococcus aureus [5] = test: Antibacterial activity against multidrug-resistant vancomycin-intermediate Staphylococcus aureus VISA3 after 18 hrs phase 1 by broth microdilution method; how it was run: as §1
Staphylococcus aureus [6] = test: Antibacterial activity against multidrug-resistant vancomycin-intermediate Staphylococcus aureus VISA3 after 18 hrs phase 2 by broth microdilution method; how it was run: as §2
Staphylococcus aureus [7] = test: Antibacterial activity against Staphylococcus aureus ATCC 25923 after 18 hrs by broth microdilution method; details: ATCC 25923, 18 h
How it was run: (§3)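 Broth microdilution in Tryptic Soy Broth in 96-well plates, with DMSO as solvent at no more than 5% of the total. Inoculum was set to 0.5 McFarland and diluted in saline and TSB. Plates were incubated 18 h at 35 °C. MIC is the lowest concentration without visible growth. The MIC was determined in two phases, the second narrowing the first.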

Staphylococcus aureus [8] = test: Antibacterial activity against multidrug-resistant Staphylococcus aureus 3SP/R33 after 18 hrs by broth microdilution method; how it was run: as §3
Staphylococcus aureus [9] = test: Antibacterial activity against multidrug-resistant vancomycin-intermediate Staphylococcus aureus VISA3 after 18 hrs by broth microdilution method; how it was run: as §3

**Q.** What does the source list for `O=C(N/N=C/c1ccc2c(c1)no[n+]2[O-])c1ccc(Cl)cc1`?
**A.** MIC (Staphylococcus aureus [1]): 10 µg/mL (≈ 31.6 µM); MIC (Staphylococcus aureus [2]): 15.3 µg/mL (≈ 48.3 µM); MIC (Staphylococcus aureus [3]): 10 µg/mL (≈ 31.6 µM); MIC (Staphylococcus aureus [4]): 15.3 µg/mL (≈ 48.3 µM); MIC (Staphylococcus aureus [5]): 10 µg/mL (≈ 31.6 µM); MIC (Staphylococcus aureus [6]): 15.3 µg/mL (≈ 48.3 µM)

**Q.** With `O=C(N[C@H](CO)[C@H](O)c1ccc([N+](=O)[O-])cc1)C(Cl)Cl` [CHLORAMPHENICOL] as the compound, how does the MIC (Staphylococcus aureus [7]) read?
**A.** 2 µg/mL (≈ 6.19 µM)

**Q.** And the MIC (Staphylococcus aureus [8])?
**A.** 32 µg/mL (≈ 99 µM)

**Q.** What about the MIC (Staphylococcus aureus [9]) of the same compound?
**A.** 32 µg/mL (≈ 99 µM)

**Q.** Which results are given for `CN(C)c1ccc(C(=O)N/N=C/c2ccc3c(c2)no[n+]3[O-])cc1`?
**A.** MIC (Staphylococcus aureus [1]): > 80 µg/mL; MIC (Staphylococcus aureus [3]): > 80 µg/mL; MIC (Staphylococcus aureus [5]): > 80 µg/mL

**Q.** Which MIC (Staphylococcus aureus [7]) does the source give for `CC1(C)S[C@@H]2[C@H](NC(=O)[C@H](N)c3ccccc3)C(=O)N2[C@H]1C(=O)O` [AMPICILLIN] here?
**A.** 0.1 µg/mL (≈ 0.286 µM)

**Q.** Which MIC (Staphylococcus aureus [1]) does the source give for `CC(=O)c1ccc(C(=O)N/N=C/c2ccc3c(c2)no[n+]3[O-])cc1` here?
**A.** 20 µg/mL (≈ 61.7 µM)

**Q.** What about the MIC (Staphylococcus aureus [2]) of the same compound?
**A.** 21.2 µg/mL (≈ 65.4 µM)

**Q.** And the MIC (Staphylococcus aureus [3])?
**A.** 20 µg/mL (≈ 61.7 µM)

**Q.** What about the MIC (Staphylococcus aureus [4]) of the same compound?
**A.** 21.2 µg/mL (≈ 65.4 µM)

**Q.** What about the MIC (Staphylococcus aureus [5]) of the same compound?
**A.** 20 µg/mL (≈ 61.7 µM)

**Q.** What about the MIC (Staphylococcus aureus [6]) of the same compound?
**A.** 21.2 µg/mL (≈ 65.4 µM)

**Q.** `NS(=O)(=O)c1ccc(C(=O)N/N=C/c2ccc3c(c2)no[n+]3[O-])cc1` was tested. Which MIC (Staphylococcus aureus [1]) did it give?
**A.** > 80 µg/mL

**Q.** What about the MIC (Staphylococcus aureus [3]) of the same compound?
**A.** > 80 µg/mL

**Q.** What about the MIC (Staphylococcus aureus [5]) of the same compound?
**A.** > 80 µg/mL

**Q.** Which MIC (Staphylococcus aureus [1]) does the source give for `O=C(N/N=C/c1ccc2c(c1)no[n+]2[O-])c1ccc(O)cc1` here?
**A.** 20 µg/mL (≈ 67.1 µM)

**Q.** And the MIC (Staphylococcus aureus [2])?
**A.** 26.2 µg/mL (≈ 87.8 µM)

**Q.** And the MIC (Staphylococcus aureus [3])?
**A.** 20 µg/mL (≈ 67.1 µM)

**Q.** And the MIC (Staphylococcus aureus [4])?
**A.** 26.2 µg/mL (≈ 87.8 µM)

**Q.** And the MIC (Staphylococcus aureus [5])?
**A.** 20 µg/mL (≈ 67.1 µM)

**Q.** And the MIC (Staphylococcus aureus [6])?
**A.** 26.2 µg/mL (≈ 87.8 µM)

**Q.** How did the MIC (Staphylococcus aureus [1]) turn out when `Nc1ccc(C(=O)N/N=C/c2ccc3c(c2)no[n+]3[O-])cc1` was run?
**A.** 10 µg/mL (≈ 33.6 µM)

**Q.** What about the MIC (Staphylococcus aureus [2]) of the same compound?
**A.** 15.3 µg/mL (≈ 51.5 µM)

**Q.** What about the MIC (Staphylococcus aureus [3]) of the same compound?
**A.** 10 µg/mL (≈ 33.6 µM)

**Q.** And the MIC (Staphylococcus aureus [4])?
**A.** 15.3 µg/mL (≈ 51.5 µM)

**Q.** What about the MIC (Staphylococcus aureus [5]) of the same compound?
**A.** 10 µg/mL (≈ 33.6 µM)

**Q.** What about the MIC (Staphylococcus aureus [6]) of the same compound?
**A.** 15.3 µg/mL (≈ 51.5 µM)

**Q.** How did the MIC (Staphylococcus aureus [1]) turn out when `N#Cc1ccc(C(=O)N/N=C/c2ccc3c(c2)no[n+]3[O-])cc1` was run?
**A.** 20 µg/mL (≈ 65.1 µM)

**Q.** And the MIC (Staphylococcus aureus [2])?
**A.** 26.2 µg/mL (≈ 85.3 µM)

**Q.** What about the MIC (Staphylococcus aureus [3]) of the same compound?
**A.** 20 µg/mL (≈ 65.1 µM)

**Q.** What about the MIC (Staphylococcus aureus [4]) of the same compound?
**A.** 26.2 µg/mL (≈ 85.3 µM)

**Q.** And the MIC (Staphylococcus aureus [5])?
**A.** 20 µg/mL (≈ 65.1 µM)

**Q.** And the MIC (Staphylococcus aureus [6])?
**A.** 26.2 µg/mL (≈ 85.3 µM)

**Q.** How did the MIC (Staphylococcus aureus [1]) turn out when `Cc1ccc(C(=O)N/N=C/c2ccc3c(c2)no[n+]3[O-])cc1` was run?
**A.** 20 µg/mL (≈ 67.5 µM)

**Q.** And the MIC (Staphylococcus aureus [2])?
**A.** 21 µg/mL (≈ 70.9 µM)

**Q.** What about the MIC (Staphylococcus aureus [3]) of the same compound?
**A.** 20 µg/mL (≈ 67.5 µM)

**Q.** And the MIC (Staphylococcus aureus [4])?
**A.** 21 µg/mL (≈ 70.9 µM)

**Q.** What about the MIC (Staphylococcus aureus [5]) of the same compound?
**A.** 20 µg/mL (≈ 67.5 µM)

**Q.** And the MIC (Staphylococcus aureus [6])?
**A.** 21 µg/mL (≈ 70.9 µM)

**Q.** For `O=C(N/N=C/c1ccc2c(c1)no[n+]2[O-])c1ccc(F)cc1`, which MIC (Staphylococcus aureus [1]) is on record?
**A.** 10 µg/mL (≈ 33.3 µM)

**Q.** And the MIC (Staphylococcus aureus [2])?
**A.** 14.6 µg/mL (≈ 48.6 µM)

**Q.** And the MIC (Staphylococcus aureus [3])?
**A.** 10 µg/mL (≈ 33.3 µM)

**Q.** And the MIC (Staphylococcus aureus [4])?
**A.** 14.6 µg/mL (≈ 48.6 µM)

**Q.** And the MIC (Staphylococcus aureus [5])?
**A.** 10 µg/mL (≈ 33.3 µM)

**Q.** What about the MIC (Staphylococcus aureus [6]) of the same compound?
**A.** 14.6 µg/mL (≈ 48.6 µM)

**Q.** `O=C(N/N=C/c1ccc2c(c1)no[n+]2[O-])c1ccc(C(F)(F)F)cc1` was tested. Which MIC (Staphylococcus aureus [1]) did it give?
**A.** 10 µg/mL (≈ 28.6 µM)

**Q.** And the MIC (Staphylococcus aureus [2])?
**A.** 13.1 µg/mL (≈ 37.4 µM)

**Q.** What about the MIC (Staphylococcus aureus [3]) of the same compound?
**A.** 10 µg/mL (≈ 28.6 µM)

**Q.** What about the MIC (Staphylococcus aureus [4]) of the same compound?
**A.** 13.1 µg/mL (≈ 37.4 µM)

**Q.** What about the MIC (Staphylococcus aureus [5]) of the same compound?
**A.** 10 µg/mL (≈ 28.6 µM)

**Q.** What about the MIC (Staphylococcus aureus [6]) of the same compound?
**A.** 13.1 µg/mL (≈ 37.4 µM)

**Q.** With `O=C(N/N=C/c1ccc2c(c1)no[n+]2[O-])c1ccccc1` as the compound, how does the MIC (Staphylococcus aureus [1]) read?
**A.** 10 µg/mL (≈ 35.4 µM)

**Q.** And the MIC (Staphylococcus aureus [2])?
**A.** 16.2 µg/mL (≈ 57.4 µM)

**Q.** What about the MIC (Staphylococcus aureus [3]) of the same compound?
**A.** 10 µg/mL (≈ 35.4 µM)

**Q.** What about the MIC (Staphylococcus aureus [4]) of the same compound?
**A.** 16.2 µg/mL (≈ 57.4 µM)

**Q.** And the MIC (Staphylococcus aureus [5])?
**A.** 10 µg/mL (≈ 35.4 µM)

**Q.** And the MIC (Staphylococcus aureus [6])?
**A.** 16.2 µg/mL (≈ 57.4 µM)

**Q.** `COc1ccc(C(=O)N/N=C/c2ccc3c(c2)no[n+]3[O-])cc1` was tested. Which MIC (Staphylococcus aureus [1]) did it give?
**A.** 10 µg/mL (≈ 32 µM)

**Q.** What about the MIC (Staphylococcus aureus [2]) of the same compound?
**A.** 16.2 µg/mL (≈ 51.9 µM)

**Q.** And the MIC (Staphylococcus aureus [3])?
**A.** 10 µg/mL (≈ 32 µM)

**Q.** What about the MIC (Staphylococcus aureus [4]) of the same compound?
**A.** 16.2 µg/mL (≈ 51.9 µM)

**Q.** And the MIC (Staphylococcus aureus [5])?
**A.** 10 µg/mL (≈ 32 µM)

**Q.** And the MIC (Staphylococcus aureus [6])?
**A.** 16.2 µg/mL (≈ 51.9 µM)

**Q.** `O=C(N/N=C/c1ccc2c(c1)no[n+]2[O-])c1ccc(Br)cc1` was tested. Which MIC (Staphylococcus aureus [1]) did it give?
**A.** 10 µg/mL (≈ 27.7 µM)

**Q.** And the MIC (Staphylococcus aureus [2])?
**A.** 18 µg/mL (≈ 49.8 µM)

**Q.** And the MIC (Staphylococcus aureus [3])?
**A.** 10 µg/mL (≈ 27.7 µM)

**Q.** What about the MIC (Staphylococcus aureus [4]) of the same compound?
**A.** 18 µg/mL (≈ 49.8 µM)

**Q.** And the MIC (Staphylococcus aureus [5])?
**A.** 10 µg/mL (≈ 27.7 µM)

**Q.** What about the MIC (Staphylococcus aureus [6]) of the same compound?
**A.** 18 µg/mL (≈ 49.8 µM)

**Q.** With `O=C(N/N=C/c1ccc2c(c1)no[n+]2[O-])c1ccc(I)cc1` as the compound, how does the MIC (Staphylococcus aureus [1]) read?
**A.** 20 µg/mL (≈ 49 µM)

**Q.** What about the MIC (Staphylococcus aureus [2]) of the same compound?
**A.** 23.6 µg/mL (≈ 57.8 µM)

**Q.** What about the MIC (Staphylococcus aureus [3]) of the same compound?
**A.** 20 µg/mL (≈ 49 µM)

**Q.** What about the MIC (Staphylococcus aureus [4]) of the same compound?
**A.** 23.6 µg/mL (≈ 57.8 µM)

**Q.** And the MIC (Staphylococcus aureus [5])?
**A.** 20 µg/mL (≈ 49 µM)

**Q.** What about the MIC (Staphylococcus aureus [6]) of the same compound?
**A.** 23.6 µg/mL (≈ 57.8 µM)
